We go through 44 compounds from ChEMBL document CHEMBL1136965, “Inhibition of dynamin mediated endocytosis by the dynoles--synthesis and functional activity of a family of indoles” (J Med Chem, 2009).

Active and inactive are the calls of the source. The calls are words filed in the database; no cut-off is given here.

For data set [1], the species on record is Ovis aries. Nature of the data set: Inhibition of sheep brain dynamin 1 GTPase activity at 300 uM by malachite green GTPase assay.
Data set [2] can be described thus: Inhibition of sheep brain dynamin 1 GTPase activity by malachite green GTPase assay. Set-up: species or system Ovis aries. A digest of the protocol: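 Buffer: 5 mM Tris pH 7.4, 10 mM NaCl, 2 mM Mg2+, 0.05% Tween 80, leupeptin, PMSF. GTP 0.3 mM, 30 min at 37 °C. Stopped with EDTA, malachite green added, A650 read against a phosphate standard. IC50 is the mean of at least three experiments in duplicate.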

The test system of another data set is U2OS. Briefly: Toxicity against human U2OS cells assessed as effect on cell morphology after 30 mins. The class given is cell-based. The note with it: 0.5 h.
In data set [3] the target is T1, Dynamin-2 (Homo sapiens) (UniProt P50570).
T1 sequence (whole entry): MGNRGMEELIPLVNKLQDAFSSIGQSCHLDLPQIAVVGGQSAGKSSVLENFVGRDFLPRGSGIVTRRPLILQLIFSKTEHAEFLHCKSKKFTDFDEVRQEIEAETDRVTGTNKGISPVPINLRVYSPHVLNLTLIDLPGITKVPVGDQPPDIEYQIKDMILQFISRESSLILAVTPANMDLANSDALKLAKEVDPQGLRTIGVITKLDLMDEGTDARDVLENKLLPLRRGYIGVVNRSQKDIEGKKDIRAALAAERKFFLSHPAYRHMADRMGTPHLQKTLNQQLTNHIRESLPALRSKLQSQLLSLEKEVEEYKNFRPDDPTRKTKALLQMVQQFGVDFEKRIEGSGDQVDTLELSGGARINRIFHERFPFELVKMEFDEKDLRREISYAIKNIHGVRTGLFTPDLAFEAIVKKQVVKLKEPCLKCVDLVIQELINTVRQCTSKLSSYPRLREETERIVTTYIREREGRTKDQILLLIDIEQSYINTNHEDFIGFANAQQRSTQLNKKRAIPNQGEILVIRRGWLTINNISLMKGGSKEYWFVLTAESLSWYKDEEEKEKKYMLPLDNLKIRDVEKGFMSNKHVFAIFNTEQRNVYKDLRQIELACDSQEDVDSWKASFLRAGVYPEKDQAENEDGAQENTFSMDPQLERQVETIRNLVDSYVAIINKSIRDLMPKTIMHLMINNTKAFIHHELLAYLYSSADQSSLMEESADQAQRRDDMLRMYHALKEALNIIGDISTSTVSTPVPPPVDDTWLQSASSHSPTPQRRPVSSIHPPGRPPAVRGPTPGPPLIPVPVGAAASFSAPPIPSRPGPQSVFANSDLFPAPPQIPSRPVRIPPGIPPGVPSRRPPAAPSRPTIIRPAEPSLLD
Briefly: Inhibition of dynamin 2-mediated endocytosis internalization of Texas red-transferrin in human U2OS cells at 100 uM pretreated for 30 mins. The format is cell-based. The method, boiled down: (§1)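 U2OS cells in DMEM/10% FCS on fibronectin-coated wells, serum-starved overnight (16 h). Preincubated 30 min with drug or vehicle, then Tf-Texas Red 4 µg/mL for 8 min at 37 °C. Ice-cold acid wash (0.2 M acetic acid/0.5 M NaCl, pH 2.8) strips surface Tf. Cells fixed in 4% PFA and DAPI-stained, and internalized Tf-TxR imaged by fluorescence microscopy. Final DMSO at most 1%.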

The species entered for data set [4] is Ovis aries. Nature of the data set: Uncompetitive inhibition of sheep brain dynamin 1 GTPase activity using variable GTP level by kinetic assay. The format is tissue-based. A digest of the protocol:
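Malachite green Pi release assay with PS-stimulated sheep brain dynamin I (20 nM) at 37 °C for 30 min, with GTP substrate varied in the presence of inhibitor. Vmax and Km were obtained by nonlinear Michaelis–Menten fitting, then the data were replotted as Lineweaver–Burk to assign the inhibition mode.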

The target in data set [5] is T1, Dynamin-2 (Homo sapiens). Nature of the data set: Inhibition of dynamin 2-mediated endocytosis internalization of Texas red-transferrin in human U2OS cells at 30 uM pretreated for 30 mins. The class given is cell-based. The method, boiled down:
as §1

The nature of data set [6]: Toxicity against human fibroblasts assessed as cell viability at 10 uM by trypan blue exclusion method. The class given is cell-based, Fibroblast. The note with it: read-out: Activity. The method, boiled down: (§2)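 Cells seeded at 1 × 10⁵ per 10 cm dish. From 24 h after seeding, exposed continuously for 7 days to drug (10 µM) or 0.5% DMSO vehicle. Floating and adherent cells collected, and viability scored by Trypan Blue exclusion on an automated analyzer. Cell lines: hTert breast stromal fibroblasts, two primary skin fibroblast lines, a primary myoblast line, NIH3T3.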

The nature of data set [7]: Toxicity against mouse NIH/3T3 cells assessed as cell viability at 10 uM by trypan blue exclusion method. The format is cell-based, NIH3T3. The conditions noted are these: read-out: Activity. The method, boiled down:
as §2

Consider `Cc1[nH]c2ccccc2c1/C=C(\C#N)C(=O)NCc1ccccc1`, for which the inhibition entry in the data set listed under Ovis aries [1] is “inactive”.
Same read-out and setting: under `CCCCCCNC(=O)/C(C#N)=C/c1c(C)[nH]c2ccccc12` stands “inactive”.
The compound `CCCCCCCCCCCCCCNC(=O)/C(C#N)=C/c1c(C)n(CCCN(C)C)c2ccccc12` displayed an IC50 in data set [2] of 52 µM. This lies in the double-digit micromolar range.
The same measure, in the same setting: the result for `COc1ccc(CNC(=O)/C(C#N)=C/c2c(C)n(CCN(C)C)c3ccccc23)cc1` reads 254 µM.
Turning to `CCCCCCCCNC(=O)/C(C#N)=C/c1c(C)n(CCN(C)C)c2ccccc12`, the Activity result with U2OS is listed as “Non-toxic”. In data set [2], the IC50 was found to be 9.05 µM. In addition, at Dynamin-2 (Homo sapiens) [3], the outcome was Active.
For `CCCCCCNC(=O)/C(C#N)=C/c1c(C)n(CCCN(C)C)c2ccccc12`, in that order: “Non-toxic”, 6.62 µM and “Active”.
As to `COc1ccc(CNC(=O)/C(C#N)=C/c2c(C)n(CCCN(C)C)c3ccccc23)cc1`, inhibition in data set [2] was half-maximal at 222 µM (IC50).
Compound `CN(C)CCCn1cc(CCC(=O)O)c2ccccc21` showed an IC50 in data set [2] of 143 µM.
As for `CCCCCCCCCCNC(=O)/C(C#N)=C/c1c(C)[nH]c2ccccc12`, the inhibition result in the data set listed under Ovis aries [1] is “inactive”.
For `CCCCCCCCCCCCCCNC(=O)/C(C#N)=C/c1c(C)[nH]c2ccccc12`, the inhibition result in the data set filed under Ovis aries [1] is “inactive”.
The compound `CCCCCCCCCCCCNC(=O)/C(C#N)=C/c1c(C)n(CCN(C)C)c2ccccc12` came in with an IC50 in data set [2] of 32 µM.
On to `Cc1c(/C=C(\C#N)C(=O)NCc2ccccc2)c2ccccc2n1CCCN(C)C`, for which the half-maximal inhibitory concentration (IC50) in data set [2] amounted to 201 µM.
As to `Cc1c(C=O)c2ccccc2n1CCN(C)C`, in the data set filed under Ovis aries [1], the inhibition result was “inactive”.
Compound `CN(C)CCn1ccc2ccccc21` came in with an IC50 in data set [2] of 300 µM.
In turn, `CN(C)CCCn1cc(C2=C(c3c[nH]c4ccccc34)C(=O)NC2=O)c2ccccc21` [GF-109203] displayed a concentration for half-maximal inhibition (IC50) in data set [2] of 100 µM.
With `Cc1c(/C=C(\C#N)C(=O)NCc2ccccc2)c2ccccc2n1CCN(C)C`, half-maximal inhibition in data set [2] (IC50) required 196 µM.
In turn, `CN(C)CCn1cc(CCC(=O)O)c2ccccc21` yielded an IC50 in data set [2] of 131 µM. This IC50 and that of the compound before are within 1.5-fold of each other.
Regarding `Cc1[nH]c2ccccc2c1/C=C(\C#N)C(=O)NC1CCCCC1`, the inhibition entry in the data set filed under Ovis aries [1] is “inactive”.
On the same count and under the same terms, under `Cc1c(C=O)c2ccccc2n1CCCN(C)C` stands “inactive”.
In the case of `CCCCCCCCNC(=O)/C(C#N)=C/c1c(C)n(CCCN(C)C)c2ccccc12`, the Activity result in the data set with U2OS is reported as “Non-toxic”. Moreover, the IC50 in data set [2] is 3.33 µM. For the same compound, the result in the data set filed under Ovis aries [4], on Dynamin-2 (Homo sapiens) [5] and at Dynamin-2 (Homo sapiens) [3] was Active.
With `CCNC(=O)/C(C#N)=C/c1c(C)n(CCN(C)C)c2ccccc12`, in the data set listed under Ovis aries [1], the inhibition result is “inactive”.
In the case of `COc1ccc(CNC(=O)/C(C#N)=C/c2c(C)[nH]c3ccccc23)cc1`, the inhibition result in the data set listed under Ovis aries [1] is “inactive”.
For `CCCNC(=O)/C(C#N)=C/c1c(C)n(CCN(C)C)c2ccccc12`, the inhibition entry in the data set listed under Ovis aries [1] is “inactive”.
For `CCCCNC(=O)/C(C#N)=C/c1c(C)n(CCCN(C)C)c2ccccc12`, the inhibition entry in the data set filed under Ovis aries [1] was “inactive”.
`CCCCNC(=O)/C(C#N)=C/c1c(C)[nH]c2ccccc12`: the inhibition entry in the data set filed under Ovis aries [1] was “inactive”.
On the same count and under the same terms, the result for `CCNC(=O)/C(C#N)=C/c1c(C)[nH]c2ccccc12` reads “inactive”.
As for `Cc1cc2ccccc2n1CCCN(C)C`, in data set [2], 300 µM corresponded to half-maximal inhibition (IC50).
Still for that read-out and setting: under `CCCCCCNC(=O)/C(C#N)=C/c1c(C)n(CCN(C)C)c2ccccc12` stands 7.69 µM.
`CCCCNC(=O)/C(C#N)=C/c1c(C)n(CCN(C)C)c2ccccc12`: the IC50 in data set [2] was determined as 300 µM.
Still for that read-out and setting: under `Cc1c(/C=C(\C#N)C(=O)NC2CCCCC2)c2ccccc2n1CCCN(C)C` stands 300 µM.
Same read-out and setting: under `CN(C)CCCn1ccc2ccccc21` stands 300 µM; under `CN1CCCC1CCn1cc(C2=C(c3c[nH]c4ccccc34)C(=O)NC2=O)c2ccccc21` (centres undefined), 100 µM.
With `CCCCCCCCNC(=O)/C(C#N)=C/c1c(C)[nH]c2ccccc12`, the inhibition result in the data set filed under Ovis aries [1] was “inactive”.
On the same count and under the same terms, the result for `CN(C)CCCn1cc(CC(=O)O)c2ccccc21` reads “inactive”.
In data set [2], `Cc1cc2ccccc2n1CCN(C)C` displayed an IC50 of 300 µM.
For `CCCCCCCCCCNC(=O)/C(C#N)=C/c1c(C)n(CCN(C)C)c2ccccc12`, in the data set with U2OS, the Activity result is listed as “Non-toxic”. Moreover, the 50% inhibitory concentration (IC50) in data set [2] is 10.1 µM. In addition, the outcome on Dynamin-2 (Homo sapiens) [3] was Active.
For `CCCCCCCCNC(=O)/C(C#N)=C/c1cn(CCCN(C)C)c2ccccc12`, the Activity entry with U2OS is “Non-toxic”. The same compound returned a half-maximal inhibitory concentration (IC50) in data set [2] of 1.3 µM. In addition, the result on Dynamin-2 (Homo sapiens) [5] and on Dynamin-2 (Homo sapiens) [3] was Active. The viability at 10 µM in data set [6] and in data set [7] was more than 98% in each case.
Regarding `CCCCCCCCCCCCCCNC(=O)/C(C#N)=C/c1c(C)n(CCN(C)C)c2ccccc12`, 38 µM corresponded to half-maximal inhibition in data set [2] (IC50).
For the compound `CCCCCCCCCCCCNC(=O)/C(C#N)=C/c1c(C)[nH]c2ccccc12`, the inhibition result in the data set listed under Ovis aries [1] is “inactive”.
For the compound `CCCNC(=O)/C(C#N)=C/c1c(C)n(CCCN(C)C)c2ccccc12`, in the data set listed under Ovis aries [1], the inhibition entry was “inactive”.
The same measure, in the same setting: the result for `CCNC(=O)/C(C#N)=C/c1c(C)n(CCCN(C)C)c2ccccc12` reads “inactive”.
The same measure, in the same setting: under `CCCNC(=O)/C(C#N)=C/c1c(C)[nH]c2ccccc12` stands “inactive”.
Compound `Cc1c(/C=C(\C#N)C(=O)NC2CCCCC2)c2ccccc2n1CCN(C)C` showed a half-maximal inhibitory concentration (IC50) in data set [2] of 300 µM.
Consider `CN(C)CCn1cc(CC(=O)O)c2ccccc21`, for which, in the data set listed under Ovis aries [1], the inhibition entry was “inactive”.

Broadly, the IC50 is the concentration that gives 50% inhibition. A lower IC50 goes with higher potency.
